Measured values from ChEMBL document CHEMBL1155950, “Novel amidino-substituted thienyl- and furylvinylbenzimidazole: derivatives and their photochemical conversion into corresponding diazacyclopenta[c]fluorenes. synthesis, interactions with DNA and RNA, and antitumor evaluation. 4” (J Med Chem, 2008).
Active and inactive are the calls of the source. No cut-off for these calls is given here.

Tests used:
[1] = system: HEp-2; test: Antiproliferative activity against human Hep2 cells after 72 hrs by MTT assay; type: functional, cell-based; settings: HEp-2, 72 h
In short: (§1)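 Monolayer cultures in DMEM with 10% FBS, 2 mM L-glutamine, penicillin and streptomycin, at 37 °C in 5% CO2. Seeded at 1 × 10⁴ to 3 × 10⁴ cells/mL on day 0. Compounds added at 10^-8 to 10^-4 M, then 72 h. MTT read-out, quadruplicate in three experiments, with a solvent control. IC50 by linear regression of percent growth around 50%.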

[2] = system: DNA; test: Binding affinity to calf thymus DNA at 0.3 of [compound]/[calf thymus DNA] at pH 7.0 by thermal denaturation assay; type: nucleic-acid assay; settings: Bos taurus
In short: (§2)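 Absorbance at 260 nm followed against temperature for free polynucleotide and complexes, in Na cacodylate buffer pH 7.0, I = 0.05 mol dm^-3. Ligand absorbance subtracted and curves normalized. Tm taken from the first-derivative maximum or by tangent method. ΔTm = Tm(complex) − Tm(free), average of at least two runs, error ±0.5 °C.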

[3] = system: SW-620; test: Antiproliferative activity against human SW620 cells after 72 hrs by MTT assay; type: functional, cell-based; settings: SW-620, 72 h; in short: as §1
[4] = system: DNA; test: Binding affinity to calf thymus DNA at 0.1 of [compound]/[calf thymus DNA] at pH 7.0 by thermal denaturation assay; type: nucleic-acid assay; settings: Bos taurus; in short: as §2
[5] = system: MIA PaCa-2; test: Antiproliferative activity against human MiaPaCa2 cells after 72 hrs by MTT assay; type: functional, cell-based; settings: MIA PaCa-2, 72 h; in short: as §1
[6] = system: MCF7; test: Antiproliferative activity against human MCF7 cells after 72 hrs by MTT assay; type: functional, cell-based; settings: MCF7, 72 h; in short: as §1
[7] = system: DNA; test: Binding affinity to calf thymus DNA at 0.2 of [compound]/[calf thymus DNA] at pH 7.0 by thermal denaturation assay; type: nucleic-acid assay; settings: Bos taurus; in short: as §2
[8] = Antiproliferative activity against human WI38 cells after 72 hrs by MTT assay; type: cell-based; settings: WI-38, 72 h
[9] = system: HeLa; test: Antiproliferative activity against human HeLa cells after 72 hrs by MTT assay; type: functional, cell-based; in short: as §1
[10] = system: Nucleic Acid; test: Binding affinity to polyA-polyU double stranded RNA at 0.3 of [compound]/[double stranded polynucleotide] at pH 7.0 by thermal denaturation assay; type: nucleic-acid assay; in short: as §2
[11] = system: DNA; test: Binding affinity to calf thymus DNA at pH 7.0 by fluorimetric titration; type: nucleic-acid assay; settings: Bos taurus
In short: (§3)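 Polynucleotide, given as phosphate concentration, added in portions to the compound in Na cacodylate buffer pH 7.0, I = 0.05 mol dm^-3, with polynucleotide in high excess. Emission recorded 350–550 nm, absorbance below 0.05 at excitation. Ks and n from nonlinear least-squares Scatchard fits. log K recalculated at fixed n = 0.2.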

[12] = system: MIA PaCa-2; test: Induction of apoptosis in human MiaPaCa2 cells at 10 uM after 72 hrs by annexin V assay; type: functional
In short: (§4)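 2 × 10⁴ cells per well, compounds added after 24 h, exposure 72 h. Floating and attached cells collected, washed and stained with annexin-V-fluorescein plus PI in Hepes buffer, then counted by fluorescence microscopy. Annexin-V-positive cells scored apoptotic, annexin-V/PI-positive scored necrotic. Apoptotic percentage taken relative to total cells.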

[13] = system: MIA PaCa-2; test: Cell cycle arrest in human MiaPaCa2 cells assessed as accumulation at G1/G0 phase at 10 uM after 24 hrs by flow cytometry; type: functional
In short: (§5)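 2 × 10⁵ cells per well, compound (10 µM) added after 24 h, then 24, 48 or 72 h. Floating and attached cells pooled, fixed in 70% ethanol and kept at −20 °C. Stained with PI 1 µg/mL plus RNase A 0.2 µg/µL. 20 000 events by flow cytometry, phase percentages from DNA histograms. Duplicates, repeated at least twice.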

[14] = system: MIA PaCa-2; test: Induction of apoptosis in human MiaPaCa2 cells at 5 uM after 72 hrs by annexin V assay; type: functional; in short: as §4
[15] = species on record: Bos taurus; test: Inhibition of calf thymus topoisomerase 1 assessed as induction of supercoiled plasmid pCI DNA nicking at 200 uM after 30 mins by gel electrophoresis
In short: (§6)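 Calf thymus topoisomerase I (8 U) with 0.8 µg supercoiled pCI in Tris-HCl pH 7.5 buffer with 175 mM KCl, 5 mM MgCl2, 0.1 mM EDTA and 2.5% glycerol, 37 °C for 30 min. Stopped with SDS, then proteinase K at 37 °C for 15 min and phenol/chloroform extraction. Run on 1% agarose with or without 0.5 µg/mL EtBr and viewed under UV.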

[16] = system: MIA PaCa-2; test: Cell cycle arrest in human MiaPaCa2 cells assessed as accumulation at sub G1 phase at 10 uM after 24 hrs by flow cytometry; type: functional; in short: as §5
[17] = system: MIA PaCa-2; test: Cell cycle arrest in human MiaPaCa2 cells assessed as accumulation at G2/M phase at 10 uM after 24 hrs by flow cytometry; type: functional; in short: as §5
[18] = Binding affinity to polyG-polyC double stranded RNA at pH 7.0 by fluorimetric titration; in short: as §3
[19] = species on record: Bos taurus; test: Inhibition of calf thymus topoisomerase 1-mediated supercoiled plasmid pCI DNA relaxation activity at 200 uM after 30 mins by gel electrophoresis; in short: as §6
[20] = system: MIA PaCa-2; test: Cell cycle arrest in human MiaPaCa2 cells assessed as accumulation at G2/M phase at 10 uM after 72 hrs by flow cytometry; type: functional; in short: as §5
[21] = Binding affinity to polyA-polyU double stranded RNA at pH 7.0 by fluorimetric titration; in short: as §3
[22] = system: MIA PaCa-2; test: Cell cycle arrest in human MiaPaCa2 cells assessed as accumulation at sub G1 phase at 10 uM after 72 hrs by flow cytometry; type: functional; in short: as §5
[23] = system: MIA PaCa-2; test: Cell cycle arrest in human MiaPaCa2 cells assessed as accumulation at S phase at 10 uM after 48 hrs by flow cytometry; type: functional; in short: as §5
[24] = system: MIA PaCa-2; test: Cell cycle arrest in human MiaPaCa2 cells assessed as accumulation at G2/M phase at 10 uM after 48 hrs by flow cytometry; type: functional; in short: as §5
[25] = system: HeLa; test: Induction of apoptosis in human HeLa cells at 5 uM after 72 hrs by annexin V assay; type: functional; in short: as §4
[26] = system: MIA PaCa-2; test: Cell cycle arrest in human MiaPaCa2 cells assessed as accumulation at sub G1 phase at 10 uM after 48 hrs by flow cytometry; type: functional; in short: as §5
[27] = system: MIA PaCa-2; test: Cell cycle arrest in human MiaPaCa2 cells assessed as accumulation at G1/G0 phase at 10 uM after 72 hrs by flow cytometry; type: functional; in short: as §5
[28] = system: HeLa; test: Induction of apoptosis in human HeLa cells at 10 uM after 72 hrs by annexin V assay; type: functional; in short: as §4
[29] = system: MIA PaCa-2; test: Cell cycle arrest in human MiaPaCa2 cells assessed as accumulation at S phase at 10 uM after 72 hrs by flow cytometry; type: functional; in short: as §5
[30] = system: MIA PaCa-2; test: Cell cycle arrest in human MiaPaCa2 cells assessed as accumulation at S phase at 10 uM after 24 hrs by flow cytometry; type: functional; in short: as §5
[31] = system: MIA PaCa-2; test: Cell cycle arrest in human MiaPaCa2 cells assessed as accumulation at G1/G0 phase at 10 uM after 48 hrs by flow cytometry; type: functional; in short: as §5
[32] = species on record: Bos taurus; test: Inhibition of calf thymus topoisomerase 1 assessed as induction of supercoiled plasmid pCI DNA nicking at 10 uM after 30 mins by gel electrophoresis
In short: (§7)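 Calf thymus topoisomerase I (8 U) with 0.8 µg negatively supercoiled pCI plasmid in relaxation buffer (10 mM Tris-HCl pH 7.5, 175 mM KCl, 5 mM MgCl2, 0.1 mM EDTA, 2.5% glycerol), ± test agent, 37 °C for 30 min. Stopped with SDS, then proteinase K digestion and phenol/chloroform/isoamyl alcohol extraction. Split onto 1% agarose gels with or without 0.5 µg/mL ethidium bromide. Nicked, relaxed and supercoiled bands viewed under UV.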

[33] = species on record: Bos taurus; test: Inhibition of calf thymus topoisomerase 1-mediated supercoiled plasmid pCI DNA relaxation activity at 10 uM after 30 mins by gel electrophoresis; in short: as §7
[34] = species on record: Bos taurus; test: Inhibition of calf thymus topoisomerase 1 assessed as induction of supercoiled plasmid pCI DNA nicking at 100 uM after 30 mins by gel electrophoresis; in short: as §7

SMILES | IC50 [1] | ΔTm [2] | IC50 [3] | ΔTm [4] | IC50 [5] | IC50 [6] | ΔTm [7] | IC50 [8] | IC50 [9] | ΔTm [10] | log K [11] | also measured
N=C(NC1CCCCC1)c1ccc2nc(/C=C/c3ccco3)[nH]c2c1 | 65 µM | 1.5 °C | > 100 µM | 1 °C | 78 µM | 19 µM | 1.6 °C | > 100 µM | 6 µM | 1.6 °C | 5.2 | –
C(=C\c1cccs1)/c1nc2ccc(C3=NCCN3)cc2[nH]1.Cl | 11 µM | 1.4 °C | 11 µM | 1.3 °C | 10 µM | 3 µM | 1.3 °C | 29 µM | 5 µM | 2.2 °C | 5 | Activity [12]: 4%; Activity [13]: 39%; Activity [14]: 2%; Activity [15]: Active; Activity [16]: 1%; Activity [17]: 19%; log K [18]: 5.6; Activity [19]: Active; Activity [20]: 19%; log K [21]: 5.8; Activity [22]: 3%; Activity [23]: 31%; Activity [24]: 20%; Activity [25]: 8%; Activity [26]: 1%; Activity [27]: 55%; Activity [28]: 14%; Activity [29]: 26%; Activity [30]: 42%; Activity [31]: 49%
C(=C\c1ccco1)/c1nc2ccc(C3=NCCN3)cc2[nH]1 | 67 µM | – | 50 µM | – | 51 µM | 9 µM | – | > 100 µM | 10 µM | – | – | –
CC[n+]1c(-c2ccccc2)c2cc(N)ccc2c2ccc(N)cc21 | – | – | – | – | – | – | – | – | – | – | – | Activity [32]: inactive; Activity [33]: Active
N=C(N)c1ccc2nc(/C=C/c3ccco3)[nH]c2c1 | 19 µM | – | 16 µM | – | > 100 µM | 12 µM | – | > 100 µM | 4 µM | – | – | –
CC[C@@]1(O)C(=O)OCc2c1cc1n(c2=O)Cc2cc3ccccc3nc2-1 | – | – | – | – | – | – | – | – | – | – | – | Activity [34]: Active
